# Source: PubChem (Broad Institute)
# Compounds with a hit are over-represented: about 2% of the library has one in this group of screens.
# Xi reactivation – activators of X-chromosome reactivation in mouse fibroblasts. XiGFP mouse fibroblasts, % GFP-positive cells imaging, 3 d; cells co-treated with 5-aza-dC sensitizer; scaled so ellipticine positive control = 100%. 0.055% of 360,000 active. activation, % at 7.58 µM;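 active = mean normalized replicate activation at least 10% and every replicate at or above 10%; inconclusive = only one of the two criteria met; inactive = mean below 10% and not all replicates reach 10%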;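 also: 0% = median of on-plate neutral control wells and 100% = ellipticine 6 µM median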
#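 Material: SV40-immortalized XiGFP fibroblast cells, line 68-5-11 | Buffer or medium: DMEM containing 5-aza-dC | Dosing: One concentration, pinned | Times: 3 d treatment, 15 min room-temperature fixation | Controls: Ellipticine 6 µM positive control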
# FN deposition inh – fibronectin deposition inhibition; AH1F fibroblasts, Alexa488-fibronectin deposition fluorescence, overnight; inhibition, % at 12.6 µM; AID 743247; 0.086% of 350,000 active;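 active = mean inhibition across replicates of 30% or more, regardless of how many single replicates reach that level; inconclusive = mean under 30% yet at least half of replicates reach 30%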;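 also: positive control wells lacked labelled fibronectin entirely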
#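 Test system: AH1F fibroblast monolayer depositing Alexa488-labelled fibronectin into matrix. Input: 10000 cells per well. Technique: fluorescence, ex 485 nm, em 525 nm. Buffer or medium: DMEM plus 2% serum, read in PBS. Timing: 1 h cell adhesion before compound, then overnight fibronectin incubation. Compound: single dose, pinned. Read-out basis: inhibition from reduced deposited-fibronectin fluorescence.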
# CaV13 ICDI inh – Disruptors of the CACNA1D IQ motif to Ca2+-dependent inactivation inhibitor domain association, primary screening, Förster resonance energy transfer in intact living …; HEK cells, CFP/YFP FRET ICDI-IQ, plate reader, 10 min; percent FRET-ratio fall versus neutral wells; AID 743397; inhibition, % at 12.3 µM; 0.098% of 340,000 active;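 active = mean replicate inhibition of at least 30% and at least 1% of replicates passing that level; inconclusive = only one of the two criteria is met; inactive = neither criterion is met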;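 also: 0% = median of the neutral control wells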
# DENV2 CPE – inhibitors of DENV2 cytopathic effect. DENV2-infected cells, cytopathic effect rescue, plate reader. CPE inhibition, % at 9.99 µM. 1.7% of 350,000 active. AID 651640; in the data active = CPE inhibition above about 20%, passing the limit was not always enough; inconclusive = no clear call, values can overlap the other calls; tested in BHK-21 cells;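 also: 0% = median of neutral control wells and 100% = median of positive control wells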
# CASP6 VEID inh – blocks human caspase-6 cleavage activity; purified caspase-6, Z-VEID-R110 cleavage fluorescence; P55212; 0.53% of 350,000 active; inhibition, % at 12.5 µM;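 active = mean inhibition across replicates at least about 35%, with every replicate also reaching that limit, limit read from the data; inconclusive = only one of the two criteria met; inactive = neither criterion met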;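 also: 0% = median of neutral control wells and 100% = no fluorescence left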
# Target sequence (P55212 24-179 limits assumed): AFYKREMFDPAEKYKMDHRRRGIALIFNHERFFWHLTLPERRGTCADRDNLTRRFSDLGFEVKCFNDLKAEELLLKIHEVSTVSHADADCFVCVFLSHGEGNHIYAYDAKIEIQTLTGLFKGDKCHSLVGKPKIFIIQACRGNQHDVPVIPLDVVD
# Target sequence (P55212 194-293 limits assumed): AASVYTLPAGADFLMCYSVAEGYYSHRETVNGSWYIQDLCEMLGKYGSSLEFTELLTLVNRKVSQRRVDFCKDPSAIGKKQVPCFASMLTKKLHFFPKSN
# * = called active by the depositor; ? = inconclusive; nt = no result shown.
SMILES,Xi reactivation,FN deposition inh,CaV13 ICDI inh,DENV2 CPE,CASP6 VEID inh
Nc1ccccc1C(=O)OCCc1ccccc1,nt,nt,nt,78*,-3
CC(C)OCCCNC(=O)c1c(N)n(CC2CCCO2)c2nc3ccccc3nc12 (stereo not drawn),nt,nt,-1,nt,55*
COc1cc2c(c(OC)c1OC)-c1ccc(C(=O)O)cc1[C@@H](NC(C)=O)CC2,0,-3,-6,nt,nt
CCN1C(=O)C(=C/C=C/c2ccco2)C(=O)N(CC)C1=S,0,nt,-6,6,58*
C=C(Cl)CSC(=S)N(CC)CC,nt,nt,nt,32*,-4
COc1ccc(CN2C(=O)NC(=O)/C(=C\c3ccco3)C2=O)cc1,0,-2,-4,1,82*
COc1ccc(CN2C(=O)NC(=O)/C(=C\c3cc(OC)c(OC)c(OC)c3)C2=O)cc1,0,1,-5,7,5
O=C1NC(=O)N(CCc2ccc(F)cc2)C(=O)/C1=C/c1ccco1,0,11,11,5,83*
O=C1NC(=O)N(Cc2ccccc2)C(=O)/C1=C/C=C/c1ccco1,0,1,-5,8,39*
O=C(Cc1cccnc1)N1CCCCN2[C@@H](CO)[C@@H](c3ccc(/C=C/c4ccccc4)cc3)[C@@H]2C1,0,nt,nt,-4,0
CN1C2CCC1CC(OC(=O)c1ccc([N+](=O)[O-])cc1)C2 (stereo not drawn),0,2,-5,66*,-3
O=C(CN1CC(c2ccccc2)CC1=O)Nc1ccccc1 (stereo not drawn),0,-8,0,115*,1
COc1cc2c(c(OC)c1OC)-c1ccc(O)c(=O)cc1[C@@H](N)CC2,nt,nt,nt,86*,9
CC1CC(OC(=O)c2ccccc2)CC(C)N1C (stereo not drawn),0,6,-5,nt,nt
Cc1ccc(/C=C2/C(=O)NC(=O)N(CCc3ccc(F)cc3)C2=O)o1,nt,nt,-1,nt,nt
CC(C)c1ccc(N2C(=O)NC(=O)/C(=C\C=C\c3ccco3)C2=O)cc1,0,0,-10,-8,30
COC(=O)[C@H]1[C@H](CO)[C@H]2Cn3c(ccc(/C=C/c4ccccc4)c3=O)[C@@H]1N2C(=O)C1CCC1,0,nt,nt,-2,1
COC(=O)C1=C(c2ccc(OC(F)(F)F)cc2)C[C@@H]2CC[C@H]1N2C(=O)NC1CCCCC1,0,5,-8,37*,-5
O=C(Cc1ccccn1)N1CCCCN2[C@@H](CO)[C@@H](c3ccc(-c4ccc(F)cc4)cc3)[C@@H]2C1,0,nt,nt,19,3
CCC1(CC)C(=N)N(C)C(=O)NC1=O,0,-10,-5,nt,-1
COc1ccc(-c2ccc([C@@H]3[C@@H](CO)N4CCCCN(C(=O)Cc5ccccc5)C[C@H]34)cc2)cc1,0,nt,nt,nt,nt
O=C(Cc1ccccc1)N1CC2(C1)[C@H](c1ccccc1)[C@H](CO)N2Cc1cccc(F)c1,0,nt,nt,5,0
COC(=O)C1=C(c2ccc(OC(F)(F)F)cc2)C[C@@H]2CC[C@H]1N2C(=O)NCCOc1ccc(OC)cc1,1,-6,-5,26*,2
CN1C2CCC1CC(OC(=O)c1cccc(O)c1)C2 (stereo not drawn),nt,nt,nt,29*,-1
COc1ccc(C(=O)OC2C[C@H]3CC[C@@H](C2)N3O)cc1OC (stereo partly drawn),0,7,-3,1,-1
SMILES,Xi reactivation,FN deposition inh,CaV13 ICDI inh,DENV2 CPE,CASP6 VEID inh
CCCCN1C(=N)C(CC)(CC)C(=O)NC1=O,0,3,-5,24*,0
COC(=O)[C@@H]1N[C@@H]2c3ccc(C4=CCCC4)c(=O)n3C[C@@H]2[C@H]1CO,1,nt,nt,-16,0
CCOC(=O)c1cccc(C2=C(CNC(=O)c3cccnc3)[C@H]3CC[C@@H](C2)N3Cc2ccccc2)c1,0,1,-3,?,0
COC(=O)C1=C(c2ccc(-c3ccccc3)c(F)c2)C[C@@H]2CC[C@H]1N2C(=O)NCCCOC(C)C,0,-1,-10,25*,1
CCOC(=O)c1cccc(C2=C(CNC(C)=O)[C@H]3CC[C@@H](C2)N3Cc2ccccc2)c1,0,-8,-9,32*,1
COC(=O)C1=C(c2ccc(OC(F)(F)F)cc2)C[C@@H]2CC[C@H]1N2C(=O)NCCNC(C)=O,0,0,-6,-18,-3
